Common to all, as to format: functional, cell-based
Test [1] deals with SK-BR-3. Nature of the test: Antiproliferative activity against human SKBR3 cells expressing HER2 after 72 hrs by MTS/PMS assay. Conditions: SK-BR-3, 72 h. The gist of the method: (§1)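 Cells kept in Advanced DMEM/F12 (1:1) with non-essential amino acids, 2 mM L-glutamine, penicillin, streptomycin and 10% FBS at 37 °C, 5% CO2. Seeded at 2000/well, attached overnight. Compound added in DMSO across a concentration range (1% DMSO final) for 72 h. Viable cells read by MTS/PMS and normalized to 1% DMSO controls (100%). IC50 taken from separate triplicate experiments.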

The test system of test [2] is MCF7. Nature of the test: Antiproliferative activity against human MCF7 cells expressing estrogen receptor after 72 hrs by MTS/PMS assay. The following applies: MCF7, 72 h. The method, boiled down: as §1
Test [3] is described as follows: Antiproliferative activity against human androgen-dependent LNCaP-LN3 cells after 72 hrs by MTS/PMS assay. The following applies: LNCaP-LN3, 72 h. The method, boiled down: as §1
Test [4] can be described thus: Antiproliferative activity against human androgen-independent PC3MM2 cells after 72 hrs by MTS/PMS assay. The following applies: PC3MM2, 72 h. The gist of the method:
as §1

In test [5] the test system is B16-F10. Put plainly: Antiproliferative activity against mouse B16F10 cells after 72 hrs by MTS/PMS assay. The following applies: B16-F10, 72 h. The gist of the method: as §1
The subject of test [6] is SK-MEL-28. Put plainly: Antiproliferative activity against human SK-MEL-28 cells after 72 hrs by MTS/PMS assay. Conditions: SK-MEL-28, 72 h. The method, boiled down:
as §1

The nature of test [7]: Antiproliferative activity against human MDA1986 cells after 72 hrs by MTS/PMS assay. The following applies: MDA1986, 72 h. The gist of the method: as §1
Test [8] can be described thus: Antiproliferative activity against human JMAR cells after 72 hrs by MTS/PMS assay. The gist of the method:
as §1

pIC50: −log10 of the molar value.

The term pIC50 denotes −log10 of the IC50, conventionally taken in molar units. High values mean a low IC50, low ones a high IC50.

Regarding `COc1cccc(-c2cc(C(=O)Nc3cc4ccc(O[C@@H]5OC[C@@H](O)[C@H]5O)c(OC)c4oc3=O)ccc2OC)c1`, the pIC50 is 5.12 in test [1]; 4.93 in test [2]; 5.59 in test [3]; 4.97 in test [4]; 5.89 in test [5]; 5.19 in test [6]. Further, the pIC50 is 5.24 in test [7] and 5.57 in test [8].

As for `COc1cccc(-c2cc(C(=O)Nc3cc4ccc(OC(C)=O)c(C)c4oc3=O)ccc2OC)c1`, the pIC50 in test [1] is 6.01; in test [2], 5.85; in test [3] it was 5.82; in test [4], 5.55; in test [5], 5.64; in test [6], 5.67. Moreover, the pIC50 in test [7] is 5.78; in test [8], 4.90.

Take `COc1cccc(-c2cc(C(=O)Nc3cc4ccc(OC5C=CCNC5)c(C)c4oc3=O)ccc2OC)c1` (centres undefined): the negative-log IC50 (pIC50) is 5.79 in test [1]; 5.76 in test [2]; 5.37 in test [3]; 5.36 in test [4]; 5.53 in test [5]; 5.27 in test [6]. The results for the negative logarithm of the IC50 (pIC50) in test [7] and in test [8] were 5.18 and 5.47, respectively.

For `COc1cccc(-c2cc(C(=O)Nc3cc4ccc(OC5CCN(C)CC5)c(OC)c4oc3=O)ccc2OC)c1`, the negative-log IC50 (pIC50) in test [1] is 6.01; in test [2], 5.86; in test [3] it was 5.32; in test [4], 5.43; in test [5], 6.39; in test [6] it was 5.21. Also, the pIC50 in test [7] and in test [8] was 4.88 each time.

For `COc1cccc(-c2cc(C(=O)Nc3cc4ccc(OC5CCNCC5)c(OC)c4oc3=O)ccc2OC)c1`, the pIC50 is 5.75 in test [1]; 5.49 in test [2]; 4.96 in test [3]; 5.07 in test [4]; 5.67 in test [5]; 4.78 in test [6]. Further, the negative logarithm of the IC50 (pIC50) in test [7] was 4.96; in test [8], 4.90.

Regarding `COc1cccc(-c2cc(C(=O)Nc3cc4ccc(OC5C=CCN(C)C5)c(OC)c4oc3=O)ccc2OC)c1` (centres undefined), the negative-log IC50 (pIC50) in test [1] was 5.47; in test [2] it was 5.78; in test [3] it was 6.44; in test [4] it was 6.01; in test [5] it was 5.19; in test [6] it was 5.83. In addition, the pIC50 was 5.63 in test [7] and 5.71 in test [8].

For the compound `COc1cccc(-c2cc(C(=O)Nc3cc4ccc(OC5CCCN(C)C5)c(C)c4oc3=O)ccc2OC)c1` (centres undefined), the negative-log IC50 (pIC50) in test [1] is 5.69; in test [2], 5.30; in test [3], 5.91; in test [4], 5.37; in test [5], 5.59; in test [6], 5.21. Also, the pIC50 in test [7] was 5.35; in test [8], 4.90.

Take `COc1cccc(-c2cc(C(=O)Nc3cc4cc(OC)c(OC5C=CCN(C)C5)c(C)c4oc3=O)ccc2OC)c1` (centres undefined): the negative-log IC50 (pIC50) in test [1] is 5.71; in test [2], 5.28; in test [3], 5.35; in test [4], 5.41; in test [5], 5.21; in test [6], 4.50. Besides, the pIC50 in test [7] was 4.79; in test [8], 4.74.

As for `COc1cccc(-c2cc(C(=O)Nc3cc4ccc(OC5CC(C)(C)C[C@@H](O)[C@H]5O)c(C)c4oc3=O)ccc2OC)c1` (some centres undefined), the pIC50 in test [1] is < 4.00; in test [2], < 4.00; in test [3] it was 5.91; in test [4], 5.60; in test [5] it was 4.80; in test [6] it was 5.46. Besides, the pIC50 was 4.73 in test [7] and 5.07 in test [8].

Turning to `COc1cc2cc(NC(=O)c3cc4ccccc4[nH]3)c(=O)oc2c(C)c1OC1CCN(C)CC1`, the pIC50 was 6.96 in test [1]; 6.28 in test [2]; 5.83 in test [3]; 6.06 in test [4]; 5.92 in test [5]; 5.83 in test [6]. The figures for the negative logarithm of the IC50 (pIC50) in test [7] and in test [8] were 5.85 and 5.91, respectively.

Regarding `COc1cccc(-c2cc(C(=O)Nc3cc4cc(OC)c(OC5CCNCC5)c(C)c4oc3=O)ccc2OC)c1`, the pIC50 in test [1] was 5.92; in test [2], 5.55; in test [3], 5.28; in test [4], 5.40; in test [5] it was 5.74; in test [6], 5.24. In addition, the pIC50 was 4.84 in test [7] and 4.96 in test [8].

Take `COc1cccc(-c2cc(C(=O)Nc3cc4ccc(O[C@@H]5O[C@H](CO)C[C@@H](O)[C@H]5O)c(C)c4oc3=O)ccc2OC)c1`: the pIC50 in test [1] is 5.02; in test [2], 4.96; in test [3], 5.49; in test [4], 5.34; in test [5], 5.02; in test [6], 4.97. Moreover, the pIC50 in test [7] and in test [8] was 5.24 throughout.

As for `COc1cccc(-c2cc(C(=O)Nc3cc4ccc(OC5CNC[C@@H](O)[C@H]5O)c(C)c4oc3=O)ccc2OC)c1` (some centres undefined), the pIC50 in test [1] was 5.54; in test [2], 5.68; in test [3], 5.31; in test [4] it was 5.20; in test [5] it was 5.55; in test [6] it was 5.21. Further, the results for the negative-log IC50 (pIC50) in test [7] and in test [8] were 5.25 and 5.23, respectively.

Take `COc1cccc(-c2cc(C(=O)Nc3cc4cc(OC)c(OC5CCN(C)CC5)c(C)c4oc3=O)ccc2OC)c1`: the negative logarithm of the IC50 (pIC50) in test [1] was 5.92; in test [2] it was 5.75; in test [3], 5.38; in test [4] it was 5.55; in test [5], 4.43; in test [6] it was 5.43. For the same compound, the pIC50 in test [7] is 5.81; in test [8], 5.74.

Take `COc1cccc(-c2cc(C(=O)Nc3cc4ccc(OC5C=CCN(C)C5)c(C)c4oc3=O)ccc2OC)c1` (centres undefined): the pIC50 is 5.53 in test [1]; 5.28 in test [2]; 5.91 in test [3]; 5.76 in test [4]; 5.19 in test [5]; 4.97 in test [6]. The figures for the negative logarithm of the IC50 (pIC50) in test [7] and in test [8] were 5.11 and 4.94, respectively.

For `COc1cccc(-c2cc(C(=O)Nc3cc4cc(OC)c(OC5CN(C)C[C@@H](O)[C@H]5O)c(C)c4oc3=O)ccc2OC)c1` (some centres undefined), the negative-log IC50 (pIC50) in test [1] is 5.56; in test [2] it was 5.70; in test [3] it was 5.33; in test [4], 5.38; in test [5], 5.55; in test [6], 5.24. The negative-log IC50 (pIC50) in test [7] is 4.89; in test [8], 4.61.

Regarding `COc1cccc(-c2cc(C(=O)Nc3cc4ccc(O[C@@H]5OCCC[C@H]5O)c(C)c4oc3=O)ccc2OC)c1`, the negative-log IC50 (pIC50) in test [1] is < 4.00; in test [2] it was < 4.00; in test [3] it was 5.43; in test [4], 5.00; in test [5] it was 6.00; in test [6], 5.83. Also, the pIC50 in test [7] was 6.09; in test [8] it was 4.79.

Consider `COc1cccc(-c2cc(C(=O)Nc3cc4ccc(OC5CN(C)C[C@@H](O)[C@H]5O)c(OC)c4oc3=O)ccc2OC)c1` (some centres undefined), for which the negative-log IC50 (pIC50) is 5.18 in test [1]; 4.96 in test [2]; 5.82 in test [3]; 5.45 in test [4]; 5.18 in test [5]; 5.23 in test [6]. For the same compound, the pIC50 is 5.23 in test [7] and 5.17 in test [8].

For the origin of these results see ChEMBL document CHEMBL1795208 (J Med Chem, 2011).
